Source: ChEMBL document CHEMBL1133143, “Calpain inhibitors based on the quiescent affinity label concept: high rates of calpain inactivation with leaving groups derived from N-hydroxy peptide coupling reagents” (Bioorg Med Chem Lett, 2000)
Residues, ends and D or L forms follow the SMILES beside them. *: point of attachment. Cbz = O=C(OCc1ccccc1)*; CH2F = FC*

What was measured:
[1] = biological target: Cathepsin B (Homo sapiens) (UniProt P07858); assay: Second order rate constant for inactivation of human liver cathepsin B was reported
Method in brief: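 Human liver cathepsin B inactivation was run by an analogous progress-curve method (substrate plus inhibitor) under published assay conditions. The second-order rate constant came from progress-curve analysis. Inhibitor was added as quickly as possible before measurement because of limited aqueous stability.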

[2] = biological target: T1, Calpain-1 catalytic subunit (Homo sapiens) (UniProt P07384); assay: Second order rate constant for inactivation of recombinant human Calpain 1 was reported
T1 sequence (whole entry): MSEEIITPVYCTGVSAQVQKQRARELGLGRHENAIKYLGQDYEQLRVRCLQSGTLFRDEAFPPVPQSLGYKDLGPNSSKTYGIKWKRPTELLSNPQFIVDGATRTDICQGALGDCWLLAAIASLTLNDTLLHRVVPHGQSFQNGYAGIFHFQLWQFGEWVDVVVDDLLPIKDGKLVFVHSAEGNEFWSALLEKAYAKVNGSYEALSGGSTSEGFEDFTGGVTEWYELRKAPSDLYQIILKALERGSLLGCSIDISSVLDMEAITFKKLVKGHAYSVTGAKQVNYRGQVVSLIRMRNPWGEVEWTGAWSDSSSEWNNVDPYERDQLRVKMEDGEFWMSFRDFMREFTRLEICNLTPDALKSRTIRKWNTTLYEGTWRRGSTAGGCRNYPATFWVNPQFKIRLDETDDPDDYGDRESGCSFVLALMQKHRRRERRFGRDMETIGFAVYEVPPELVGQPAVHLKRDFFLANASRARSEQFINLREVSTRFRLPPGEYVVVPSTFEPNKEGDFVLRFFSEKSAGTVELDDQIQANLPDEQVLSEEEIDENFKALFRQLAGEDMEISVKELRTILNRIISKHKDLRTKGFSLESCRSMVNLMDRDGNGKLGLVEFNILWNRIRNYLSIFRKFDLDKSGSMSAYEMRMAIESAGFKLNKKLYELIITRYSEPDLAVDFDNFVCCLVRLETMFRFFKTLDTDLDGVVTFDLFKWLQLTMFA
Method in brief: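 Started with 5 mM CaCl2 at ambient temperature. Fluorescence (ex 340/em 440 nm) was recorded continuously. kobs came from an exponential fit, and k2 from the kobs-vs-[I] slope with a (1+S/Km) correction.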

[3] = biological target: Cathepsin B (Homo sapiens) (UniProt P07858); assay: Ratio of second order rate constant of calpain I to that of cathepsinB
[4] = biological target: Cathepsin B (Homo sapiens) (UniProt P07858); assay: Percent inhibition of recombinant calpain I after 5 min of incubation with 10 uM compound
Method in brief: (§1)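 Single-concentration test: 10 inhibitor, 5 min incubation, then percent inhibition of recombinant human calpain I activity measured by the fluorogenic Suc-Leu-Tyr-MNA assay (ex 340/em 440 nm) in Ca2+-initiated buffer at ambient temperature.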

[5] = biological target: T1, Calpain-1 catalytic subunit (Homo sapiens); assay: Percent inhibition of recombinant Calpain 1 after 5 min of incubation with 10 uM compound; method in brief: as §1

| SMILES | K obs / 1 [1] [M⁻¹ s⁻¹] | K obs / 1 [2] [M⁻¹ s⁻¹] | Ratio [3] | inhibition [4] [%] | inhibition [5] [%] |
| --- | --- | --- | --- | --- | --- |
| CC(C)CC(NC(=O)OCc1ccccc1)C(=O)NC(Cc1ccccc1)C(=O)COn1nnc2cccnc21 (stereo not given) | 107000 | 184000 | 1.7 | – | – |
| CC(C)CC(NC(=O)OCc1ccccc1)C(=O)NC(Cc1ccccc1)C(=O)CON1C(=O)C2C3C=CC(C3)C2C1=O (stereo not given) | 6900 | 1000 | 0.14 | – | – |
| CC(C)CC(NC(=O)OCc1ccccc1)C(=O)NC(Cc1ccccc1)C(=O)CON1C(=O)CCC1=O (stereo not given) | – | 5800 | – | – | – |
| CC(C)CC(NC(=O)OCc1ccccc1)C(=O)NC(CC(C)C)C(=O)NC(Cc1ccccc1)C(=O)COn1nnc2ccccc21 (stereo not given) | – | 524000 | – | 32 | – |
| CC(C)CC(NC(=O)OCc1ccccc1)C(=O)NC(Cc1ccccc1)C(=O)Cn1nnc2ccccc21 (stereo not given) | – | – | – | – | 83 |
| CC(C)CC(NC(=O)OCc1ccccc1)C(=O)NC(Cc1ccccc1)C(=O)CON1C(=O)c2ccccc2C1=O (stereo not given) | – | – | – | – | 32 |
| CC(C)CC(NC(=O)OCc1ccccc1)C(=O)NC(Cc1ccccc1)C(=O)CF (stereo not drawn) (Cbz-Leu-Phe-CH2F; configuration not given here) | 300 | 136000 | 454 | – | – |
| CCC(NC(=O)C(CC(C)C)NC(=O)OCc1ccccc1)C(=O)COn1nnc2ccccc21 (stereo not given) | 443000 | 63000 | 0.14 | – | – |
| CC(C)CC(NC(=O)OCc1ccccc1)C(=O)NC(Cc1ccccc1)C(=O)COn1nnc2ccccc21 (stereo in doubt; 1d) | 118000 | 320000 | 2.7 | – | – |
